Reference: ChEMBL document CHEMBL4689842, “EUbOPEN Chemogenomics Library wave 1” (2021)

Assays:
Format in all cases: toxicity, cell-based
[1] = tested on: HEK-293T; assay: Incucyte cell viability with HEK293T; details: human, 10 µM, compound concentration 10 uM; also: filed as whole numbers so only -1 and 0 and 1 occur
[2] = tested on: U2OS; assay: Incucyte cell viability with U2OS; details: human, 10 µM, compound concentration 10 uM; also: filed as whole numbers so only -1 and 0 and 1 occur
[3] = tested on: U2OS; assay: Multiplex assay against U2OS; details: human
Procedure, shortened: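 Per cents of healthy-nucleus cells form the tubulin, mitochondrial-mass and membrane-permeability phenotype values. Live cells were stained at seeding with Hoechst33342, BioTracker Green Microtubule Cytoskeleton Dye, MitoTracker Red and Annexin V Alexa Fluor 680. After compound addition they were imaged on a CQ1 microscope at 37°C and 5% CO2, and CellPathfinder machine-learning gating split them into Hoechst high-intensity objects or normal cells, normal cells into healthy, pyknosed or fragmented nuclei, and pyknosed cells into mitotic or apoptotic.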

[4] = tested on: Fibroblast; assay: Incucyte cell viability with human fibroblast; details: 10 µM, compound concentration 10 uM; also: filed as whole numbers so only -1 and 0 and 1 occur
[5] = 0 h, replicate number 1, timepoint 0 hours
[6] = 6 h, replicate number 1, timepoint 6 hours
[7] = 12 h, replicate number 1, timepoint 12 hours
[8] = 18 h, replicate number 1, timepoint 18 hours
[9] = 24 h, replicate number 1, timepoint 24 hours
[10] = 0 h, replicate number 2, timepoint 0 hours
[11] = 12 h, 1 µM, compound concentration 1 uM, replicate 1
[12] = 12 h, 1 µM, compound concentration 1 uM, replicate 2
[13] = 12 h, 10 µM, compound concentration 10 uM, replicate 1
[14] = 12 h, 10 µM, compound concentration 10 uM, replicate 2
[15] = 24 h, 1 µM, compound concentration 1 uM, replicate 1
[16] = 24 h, 1 µM, compound concentration 1 uM, replicate 2
[17] = 24 h, 10 µM, compound concentration 10 uM, replicate 1
[18] = 24 h, 10 µM, compound concentration 10 uM, replicate 2

CCOC(=O)CCNc1cc(N2CCc3ccccc3CC2)nc(-c2ccccn2)n1
Growth Rate [1, 5]: 1
Growth Rate [1, 6]: 0
Growth Rate [1, 7]: 0
Growth Rate [1, 8]: 0
Growth Rate [1, 9]: 0
Growth Rate [2, 5]: 0
Growth Rate [2, 10]: 1
Growth Rate [2, 6]: 0
Growth Rate [2, 7]: 0
Growth Rate [2, 8]: 0
Growth Rate [2, 9]: 0
Population Apoptotic (%) [3, 11]: 37%
Population Fragmented Nuclei (%) [3, 11]: 7%
Population Healthy Nuclei (%) [3, 11]: 85%
Population Hoechst High Intensity Objects (%) [3, 11]: 3%
Population Membrane Permeable-Phenotype (%) [3, 11]: 14%
Population Mitochondria Different-Phenotype (%) [3, 11]: 40%
Population Mitotic Cells (%) [3, 11]: 62%
Population Normal (%) [3, 11]: 96%
Population Pyknosed Nuclei (%) [3, 11]: 6%
Population Tubulin-Different-Phenotype (%) [3, 11]: 30%
Total Cell Count [3, 11]: 244
Population Apoptotic (%) [3, 12]: 45%
Population Fragmented Nuclei (%) [3, 12]: 4%
Population Healthy Nuclei (%) [3, 12]: 86%
Population Hoechst High Intensity Objects (%) [3, 12]: 8%
Population Membrane Permeable-Phenotype (%) [3, 12]: 13%
Population Mitochondria Different-Phenotype (%) [3, 12]: 27%
Population Mitotic Cells (%) [3, 12]: 54%
Population Normal (%) [3, 12]: 91%
Population Pyknosed Nuclei (%) [3, 12]: 9%
Population Tubulin-Different-Phenotype (%) [3, 12]: 23%
Total Cell Count [3, 12]: 141
Population Apoptotic (%) [3, 13]: 46%
Population Fragmented Nuclei (%) [3, 13]: 7%
Population Healthy Nuclei (%) [3, 13]: 82%
Population Hoechst High Intensity Objects (%) [3, 13]: 5%
Population Membrane Permeable-Phenotype (%) [3, 13]: 11%
Population Mitochondria Different-Phenotype (%) [3, 13]: 32%
Population Mitotic Cells (%) [3, 13]: 53%
Population Normal (%) [3, 13]: 94%
Population Pyknosed Nuclei (%) [3, 13]: 10%
Population Tubulin-Different-Phenotype (%) [3, 13]: 34%
Total Cell Count [3, 13]: 133
Population Apoptotic (%) [3, 14]: 40%
Population Fragmented Nuclei (%) [3, 14]: 3%
Population Healthy Nuclei (%) [3, 14]: 92%
Population Hoechst High Intensity Objects (%) [3, 14]: 9%
Population Membrane Permeable-Phenotype (%) [3, 14]: 9%
Population Mitochondria Different-Phenotype (%) [3, 14]: 29%
Population Mitotic Cells (%) [3, 14]: 60%
Population Normal (%) [3, 14]: 90%
Population Pyknosed Nuclei (%) [3, 14]: 3%
Population Tubulin-Different-Phenotype (%) [3, 14]: 26%
Total Cell Count [3, 14]: 126
Population Apoptotic (%) [3, 15]: 33%
Population Fragmented Nuclei (%) [3, 15]: 5%
Population Healthy Nuclei (%) [3, 15]: 91%
Population Hoechst High Intensity Objects (%) [3, 15]: 1%
Population Membrane Permeable-Phenotype (%) [3, 15]: 11%
Population Mitochondria Different-Phenotype (%) [3, 15]: 36%
Population Mitotic Cells (%) [3, 15]: 66%
Population Normal (%) [3, 15]: 98%
Population Pyknosed Nuclei (%) [3, 15]: 3%
Population Tubulin-Different-Phenotype (%) [3, 15]: 36%
Total Cell Count [3, 15]: 264
Population Apoptotic (%) [3, 16]: 16%
Population Fragmented Nuclei (%) [3, 16]: 8%
Population Healthy Nuclei (%) [3, 16]: 87%
Population Hoechst High Intensity Objects (%) [3, 16]: 10%
Population Membrane Permeable-Phenotype (%) [3, 16]: 10%
Population Mitochondria Different-Phenotype (%) [3, 16]: 28%
Population Mitotic Cells (%) [3, 16]: 83%
Population Normal (%) [3, 16]: 89%
Population Pyknosed Nuclei (%) [3, 16]: 4%
Population Tubulin-Different-Phenotype (%) [3, 16]: 23%
Total Cell Count [3, 16]: 146
Population Apoptotic (%) [3, 17]: 64%
Population Fragmented Nuclei (%) [3, 17]: 7%
Population Healthy Nuclei (%) [3, 17]: 83%
Population Hoechst High Intensity Objects (%) [3, 17]: 5%
Population Membrane Permeable-Phenotype (%) [3, 17]: 7%
Population Mitochondria Different-Phenotype (%) [3, 17]: 37%
Population Mitotic Cells (%) [3, 17]: 35%
Population Normal (%) [3, 17]: 94%
Population Pyknosed Nuclei (%) [3, 17]: 8%
Population Tubulin-Different-Phenotype (%) [3, 17]: 13%
Total Cell Count [3, 17]: 181
Population Apoptotic (%) [3, 18]: 81%
Population Fragmented Nuclei (%) [3, 18]: 4%
Population Healthy Nuclei (%) [3, 18]: 88%
Population Hoechst High Intensity Objects (%) [3, 18]: 7%
Population Membrane Permeable-Phenotype (%) [3, 18]: 8%
Population Mitochondria Different-Phenotype (%) [3, 18]: 36%
Population Mitotic Cells (%) [3, 18]: 18%
Population Normal (%) [3, 18]: 92%
Population Pyknosed Nuclei (%) [3, 18]: 7%
Population Tubulin-Different-Phenotype (%) [3, 18]: 9%
Total Cell Count [3, 18]: 165
Growth Rate [4, 10]: 0
Growth Rate [4, 6]: 1
Growth Rate [4, 7]: 1
Growth Rate [4, 8]: 1
Growth Rate [4, 9]: 1
